Compound activity (PubChem)
STAT1 act – increases IFN-gamma driven STAT1 reporter signal. 2.6% of 200,000 active. AID 932. NIH 3T3 STAT1-luciferase reporter, luminescence; 100% = IFN-gamma alone, no compound. activation (% of control), % at 5.5 µM;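 active = activation above the screen-wide mean activation plus 3 SD, cut at about 130% in these data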;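 note: raw ratio to IFN-gamma control signal so 100% means no change and 0% no light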
FLuc inhib CS – inhibits firefly luciferase, flagging false hits in luciferase inhibition screens | AID 1006 | 1.5% of 200,000 active | P08659 | inhibition, % at 10 µM | ATPLite firefly luciferase biochemical luminescence, 10 min;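 active = inhibition above about 50% when tested at 10 µM, limit read from the data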
Target sequence (P08659 whole entry, looked up): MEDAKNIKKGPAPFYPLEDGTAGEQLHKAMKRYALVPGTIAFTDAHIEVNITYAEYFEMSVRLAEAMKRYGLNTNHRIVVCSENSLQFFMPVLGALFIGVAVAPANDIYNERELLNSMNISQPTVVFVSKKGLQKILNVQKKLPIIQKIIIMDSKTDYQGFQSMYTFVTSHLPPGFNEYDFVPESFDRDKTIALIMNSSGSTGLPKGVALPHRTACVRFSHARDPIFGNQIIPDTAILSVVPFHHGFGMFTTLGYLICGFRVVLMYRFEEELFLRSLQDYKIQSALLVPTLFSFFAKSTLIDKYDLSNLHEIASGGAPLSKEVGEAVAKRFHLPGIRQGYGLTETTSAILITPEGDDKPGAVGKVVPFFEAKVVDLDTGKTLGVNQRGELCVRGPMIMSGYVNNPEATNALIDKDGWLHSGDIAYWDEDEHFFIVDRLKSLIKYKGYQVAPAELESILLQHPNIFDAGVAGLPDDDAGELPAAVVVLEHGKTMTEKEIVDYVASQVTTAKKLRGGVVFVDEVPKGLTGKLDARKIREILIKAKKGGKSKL
FLuc act counter – firefly luciferase counter-screen for stimulation assays | ATPlite luciferase biochemical, luminescence, 10 min; 0 = ATP-free wells, 1 = DMSO control | P08659 | 200,000 tested, under 10 active | activation factor at 10 µM;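 active = luciferase activation factor, scaled between plate controls, of at least 2 with compound at 10 µM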
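System: luciferase plus luciferin reagent, cell-free; medium: PBS as buffer for the ATP substrate; dosing: test compounds dosed from 2 mM stocks in 100% DMSO; timing: 10 min post-reagent at room temperature; measured by: luminescence measurement of luciferase light output; evaluation: luciferase activation, seen as luminescence increase over controls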
APP 5'UTR act – APP 5'UTR luciferase reporter activation; 1% of 190,000 active; activation, % at 2 µM; SH-SY5Y APP 5'UTR luciferase reporter, luminescence; zero percent = DMSO vehicle wells; AID 1276;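 active = activation above a set limit, based on mean plus 3 SD of controls, cut at about 140% in these data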
NF-kB neuron act – raises NF-kB expression in human neuronal cells | NF-kB reporter expression; hits give high values | fold change at 12.5 µM | 1.6% of 190,000 active | AID 1239; in the data active = fold change above about 3.3
Starred values were filed as active, the others as inactive; x = not tested or not shown. Only some compounds are listed: those with a hit (about 4.3% of all), similar ones and a draw of the others.

SMILES | STAT1 act | FLuc inhib CS | FLuc act counter | APP 5'UTR act | NF-kB neuron act
Clc1cccc(Cl)c1/C=C/c1nc2ccccc2[nH]1 | 143* | 82* | 0.2 | 164* | 7.2*
Cc1cc(-c2ccccc2)c2c(=O)[nH][nH]c2n1 | 110 | -2 | 1 | -1 | 1.2
CCOC(=O)CSc1nc2cc(OCC)ccc2cc1C#N | 124 | -3 | 1 | 168* | 2.2
COc1ccccc1NC(=S)N1CCN(C(=O)C2CCCO2)CC1 (stereo unspecified) | 101 | -4 | 1 | 5 | 1.1
O=c1cc(-c2ccccc2)[nH]c2nc3ccccc3n12 | 94 | 84* | 0.2 | 116 | 4.8*
COc1ccc(OCc2nnc(SCC(=O)c3c(N)n(C)c(=O)n(C)c3=O)n2-c2ccccc2F)cc1 | 103 | -1 | 1 | -11 | 1.1
CCc1c(C)nc(SCC(=O)Nc2nc(-c3ccc(OC)cc3)cs2)[nH]c1=O | 85 | -4 | 1 | -15 | 1.1
CCn1cc(C(=O)NCc2ccc3c(c2)OCO3)c(=O)c2cc(F)c(N3CCN(C(=O)c4ccco4)CC3)cc21 | 88 | 0 | 1 | -1 | 0.44
COc1ccc(-c2csc(-c3cccnc3)n2)cc1C | 150* | 33 | 0.7 | 73 | 2.8
CN(C)C(=O)C1CCC(=O)N1Cc1cccs1 (stereo unspecified) | 100 | 1 | 1 | -14 | 1.2
N#C/C(=C\c1ccc(OCc2ccc(C(=O)O)cc2)cc1)C(=O)N1CCOCC1 | 38 | -1 | 1 | -56 | 7*
Cc1cc(C)c(C(=O)CSc2nc3ccccc3c(=O)[nH]2)cc1C | 102 | -7 | 1.1 | -4 | 1.2
Cc1ccccc1Nc1nc(N)nc(CSc2nc3ccccc3c(=O)n2C)n1 | 93 | -7 | 1.1 | -7 | 0.58
CCn1c(-c2cc(-c3ccc(C)c(C)c3)nc3ccccc23)n[nH]c1=S | 113 | 53* | 0.5 | 26 | 1.4
OCCC1CN(Cc2ccccc2-c2ccco2)CCN1Cc1ccccc1 (stereo unspecified) | 98 | -8 | 1.1 | 7 | 0.92
O=C1COc2ccc(C(=O)c3ccccc3C(=O)NCc3ccccc3)cc2N1 | 102 | -5 | 1 | x | 1.4
O=C(COC(=O)c1ccc(Cl)nc1)Nc1ccccc1OC(F)F | 98 | -3 | 1 | -1 | 1.1
O=[N+]([O-])c1cccc2ccc(/C=C/c3ccc(F)cc3)nc12 | 133* | 2 | 1 | 39 | 1.7
CCOc1ccc2nc(/N=C/c3c(C)[nH]n(-c4ccccc4)c3=O)sc2c1 | 115 | 43 | 0.6 | x | 1.6
Cc1ccc(-n2ncc(Cl)c2C(=O)NC2CC2)cc1 | 141* | 20 | 0.8 | 98 | 3
Cc1cc2nn(-c3ccccc3)nc2cc1NC(=O)c1cccs1 | 143* | 12 | 0.9 | 29 | 2.1
CN1C(=O)C(O)(c2sc(N)nc2-c2ccccc2)c2ccccc21 (stereo unspecified) | 105 | -5 | 1 | 7 | 1.1
O=C(Nc1nc2ccccc2[nH]1)c1cc2ccccc2o1 | 121 | 75* | 0.3 | 263* | 5.5*
N#C/C(C(=O)c1ccccc1)=C1/CCCN1 | 100 | 2 | 1 | -7 | 1.1
N/C(=N\OC(=O)Cc1ccccc1)c1cccnc1 | 104 | 2 | 1 | 5 | 1.6
SMILES | STAT1 act | FLuc inhib CS | FLuc act counter | APP 5'UTR act | NF-kB neuron act
Cc1ccc(-n2c(SCC(N)=O)nnc2-c2ccc(S(=O)(=O)N3CCCCC3)cc2)c(C)c1 | 101 | -7 | 1.1 | -14 | 0.96
COc1ccc(CCNC(=O)c2cc(-c3ccccc3OC)on2)cc1OC | 103 | -5 | 1.1 | -6 | 1.1
NC(=S)Nc1cccc2[nH]ccc12 | 100 | -2 | 1 | -26 | 0.56
CC(C)CC1c2[nH]c3ccccc3c2CCN1C(=O)CCC(=O)N(C)C (stereo unspecified) | 103 | -5 | 1.1 | 9 | 1.1
COCn1c(-c2ccc(OC)c(OC)c2)nc2ccccc21 | 132* | 38 | 0.6 | 73 | 1.8
C=C(C(=O)c1ccccc1)C(C)C(=C)C(=O)c1ccccc1 | 83 | -5 | 1.1 | -41 | 8.5*
COc1ccccc1N1CCN(C(=O)c2cc(-c3ccc(C)cc3)on2)CC1 | 94 | 0 | 1 | 8 | 1.1
COc1ccc(C(=O)NCCSCc2ccccc2)cc1OC | 95 | -4 | 1 | -10 | 1.1
COc1ccccc1-n1cnc2cc(NCc3cccs3)ccc21 | 113 | -2 | 1 | -93 | 3.3*
CC(NC(=O)Cc1cccs1)c1ccc2c(c1)OCO2 (stereo unspecified) | 99 | -9 | 1.1 | 19 | 0.98
COC(=O)c1ccc(-n2c(C)cc(C(=O)CSc3ccc(NC(C)=O)cc3)c2C)cc1 | 101 | -1 | 1 | -5 | 0.92
COC(=O)c1ccc(COc2ccc(/C=N/N3CCN(C)CC3)cc2)cc1 | 136* | -3 | 1 | 55 | 1.7
COc1ccc(C2=NOC(CN3C(=O)c4ccccc4S3(=O)=O)C2)cc1 (stereo unspecified) | 148* | 43 | 0.6 | 137* | 5.5*
Nc1cc(-c2ccc(Cl)cc2)nn1S(=O)(=O)c1ccc(Cl)cc1 | 95 | -2 | 1 | 5 | 1.3
Cc1ccc2nc(-c3cccc(N)c3)[nH]c2c1 | 93 | 88* | 0.1 | 98 | 4.8*
C#CCN1C(=O)S/C(=C/C=C/c2ccc(N(C)C)cc2)C1=O | 136* | 32 | 0.7 | 106 | 3.2
O=C(O)c1ccccc1CSc1nc2ccccc2o1 | 140* | 2 | 1 | 29 | 1.8
Cc1ccc2nc(-c3ccc(SCC(=O)Nc4ccc5c(c4)OCCO5)nc3)[nH]c2c1 | 113 | 62* | 0.4 | 129 | 1.4
Cc1nnc2c3ccccc3c(Cl)nn12 | 91 | -1 | 1 | 16 | 1.2
N#C/C(=C/c1ccc(N2CCCCC2)o1)c1cccc(F)c1 | 145* | 13 | 0.9 | -7 | 1.9
CCOC(=O)Cc1csc(NC(=O)CCN2C(=O)c3ccccc3C2=O)n1 | 97 | -6 | 1.1 | 2 | 1.2
CC(C)(C)C(=O)Nc1ccc(N=Nc2ccccc2)cc1 | 37 | 90* | 0.1 | 114 | 1.1
COc1ccc(/C=C2/SC(=O)NC2=O)cc1 | 121 | 54* | 0.5 | 62 | 2.6
O=C(Nc1ccc(Br)c(Cl)c1)c1ccco1 | 135* | 0 | 1 | 81 | 2.6
Cc1ccc(/C=C(\C#N)C(=O)NC(C)C)o1 | 103 | -6 | 1.1 | 7 | 1
CC(=O)/C(N=Nc1ccc2c(c1)OCO2)=C(\C)O | 138* | 16 | 0.8 | 37 | 1.1
Cc1cccc(/C=C/c2nc3ccccc3c(=O)[nH]2)c1 | 121 | 68* | 0.3 | 92 | 6.3*
O=C(CN1CCN(Cc2cccc(Cl)c2)C1=O)NCc1cccs1 | 96 | -4 | 1 | 6 | 1.5
CN1CCN(CC(=O)Nc2ccccc2[N+](=O)[O-])CC1 | 105 | -3 | 1 | 10 | 5.5*
CCOC(=O)/C=c1\s/c(=C\c2ccc3cc(OC)ccc3c2)c(=O)n1CC(=O)NCc1ccc2c(c1)OCO2 | 95 | -4 | 1 | 6 | 1.2
